These results are taken from PubChem BioAssay AID743208 (The Scripps Research Institute Molecular Screening Center, 2013).

As a reminder, the inhibition is the share of the control response that was lost under treatment.

The whole screen tested about 2,100 compounds, of which about 30 (1%) were called active.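 Rule for the calls: active = inhibition above about 20% chosen separately for each screening run (limit read from the data); inactive = the rest.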 Not all results are given here.

Disintegrin and metalloproteinase domain-containing protein 10 (Homo sapiens), sequence (O14672 214-748 limits assumed): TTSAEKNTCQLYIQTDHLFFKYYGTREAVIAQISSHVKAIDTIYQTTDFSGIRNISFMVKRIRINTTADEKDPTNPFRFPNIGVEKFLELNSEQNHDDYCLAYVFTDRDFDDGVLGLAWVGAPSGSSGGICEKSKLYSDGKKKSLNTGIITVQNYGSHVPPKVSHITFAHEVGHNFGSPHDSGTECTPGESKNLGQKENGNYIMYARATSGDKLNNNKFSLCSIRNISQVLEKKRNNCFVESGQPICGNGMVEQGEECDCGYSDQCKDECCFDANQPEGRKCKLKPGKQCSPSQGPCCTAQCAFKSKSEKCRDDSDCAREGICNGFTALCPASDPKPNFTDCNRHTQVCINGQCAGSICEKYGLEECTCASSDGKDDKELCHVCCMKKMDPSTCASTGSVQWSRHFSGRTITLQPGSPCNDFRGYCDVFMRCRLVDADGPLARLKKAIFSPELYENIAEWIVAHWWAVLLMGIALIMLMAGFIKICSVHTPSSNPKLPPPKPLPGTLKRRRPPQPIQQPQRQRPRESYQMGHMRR

For the test, the target named is Disintegrin and metalloproteinase domain-containing protein 10 (Homo sapiens) (UniProt O14672). Description: blockers of ADAM10 peptide cleavage – biochemical, QFRET, triplicate, confirmation (AID 743208).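 Note: 0% = DMSO wells and 100% = marimastat wells.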 The note with it: EDANS fluorescence, at 6.95 µM, hits give high values. The procedure, abridged:
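system = ADAM10 enzyme, FRET peptide substrate | compound = 6.95 µM single dose | incubation = 30 min preincubation and 3 h reaction at 25 °C | signal = FRET fluorescence, ex 359 nm, em 460 nm | evaluation = percent inhibition of peptide cleavage scaled between DMSO and marimastat controls | repeats = triplicate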
With `COc1cc(Cl)c(S(=O)(=O)N2CCN(Cc3ccc4c(c3)OCO4)CC2)cc1Cl`, the inhibition was 3.51% (inactive). On to `O=C(/C=C/c1ccc(F)cc1)NC(=S)NNC(=O)c1cccnc1`, for which the inhibition was 0.49% (inactive).

`O=C(CC(O)(C(F)(F)F)C(F)(F)F)Nc1ccc(Cl)c(Cl)c1`: the inhibition is 2.03% (inactive).

As for `CCOc1ccc(N2C(=O)CC(N(CCc3ccc(OC)c(OC)c3)C(=S)Nc3ccccc3)C2=O)cc1` (stereo not drawn), the inhibition was 0.13% (inactive). Consider `CC(C)(C)OC(=O)CNC(=O)c1[nH]cnc1C(=O)N[C@@H](Cc1ccccc1)C(=O)OCc1ccccc1`, for which the inhibition was 6.97% (inactive). Take `COc1cccc(C2CC(c3ccccc3)=NN2S(=O)(=O)c2ccccc2)c1OC` (stereo not drawn): the inhibition is 4.77% (inactive).

As for `Cc1cc(C)cc(NC(=S)NCCc2c[nH]c3ccccc23)c1`, the inhibition was 2.41% (inactive). As for `COc1ccc(NS(=O)(=O)c2ccc(C)c(C(=O)NNC(=O)c3csc(N4CCOCC4)n3)c2)cc1`, the figure is 2.95% (inactive). Turning to `CCC1(C)Cc2c(sc3nnn(CC(=O)Nc4ccc(Cl)cc4)c(=O)c23)CO1` (stereo not drawn), the inhibition is 6.24% (inactive). As for `O=C(CSC1=NCCS1)Nc1nc(-c2ccccc2)cs1`, the figure is 0.24% (inactive); as for `COc1ccc(C(N)c2csc(NC(=O)Nc3cccc(C(F)(F)F)c3)n2)cc1` (stereo not drawn), 3.14% (inactive).

For `O=C1NC(Nc2nc3ccccc3s2)(C(F)(F)F)C(=O)N1C1CCCCC1` (stereo not drawn), the inhibition is 3.12% (inactive). Next, `Cc1cc(C)cc(NC(=O)CSCc2cnn(-c3ccccc3)c2-n2cccc2)c1`: 7.84% (inactive); `Cc1ccc(OCc2nnc(SC/C=C/c3ccccc3)n2Cc2ccco2)cc1`: 5.61% (inactive). On to `CC(C)(C)N1C(=O)[C@H]2[C@@H](c3ccc(Br)cc3)N3C(=O)N(c4cccc(Cl)c4)C(=O)[C@@]3(C)[C@H]2C1=O`, for which the inhibition is 2.62% (inactive). As for `O=C(Nc1cccc(S(=O)(=O)Nc2ccc(Cl)cc2)c1)c1ccc2c(c1)OCCO2`, the figure is 8.03% (inactive). `O=C(NCc1ccccc1)c1onc(CSc2nc3ccccc3[nH]2)c1C(=O)NCc1ccccc1`: the inhibition was 5.46% (inactive). For `CC(C)Oc1ccc(CC(=O)NNC(=S)Nc2ccc(Br)cc2)cc1`, the inhibition is 3.54% (inactive).

For `COC(=O)C1NN=C(C(=O)c2ccc(Br)cc2)C1c1cccc(Br)c1` (stereo not drawn), the inhibition was 3.07% (inactive). Take `COc1ccc(C(=O)NNC(=S)NC(=O)c2ccccc2)cc1`: the inhibition was 0.52% (inactive).

On to `COc1ccc([C@H]2CC(=O)C=C(c3ccc(OC(F)(F)F)cc3)C2)cc1OC`, for which the inhibition was 1.68% (inactive). Consider `COc1cc(/C=C2/SC(=S)N(Cc3ccccc3)C2=O)cc(OC)c1O`, for which the inhibition was 7.56% (inactive). Next, `O=C(Oc1cccc(N2C(=O)C3C4c5ccccc5C(c5ccccc54)C3C2=O)c1)c1ccco1` (stereo not drawn): 3.26% (inactive).
